MT1-MMP act inh – inhibitors of human MT1-MMP activation. P50281. HT1080 RFP-PRO-GFP cells, GFP/RFP ratio fluorescence, overnight; percent of plate control window, DMSO zero. GFP/RFP ratio change, % at 20 µM. 360,000 tested, 0.061% active. AID 651647;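 active means GFP/RFP ratio change of at least 30% with cell ATP level not reduced by more than half and red fluorescence within 50% of control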
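Test system: HT1080 RFP-PRO-GFP cells; Benchmarks: DMSO and RFP-L50D-GFP cell wells; Timing: cells overnight before dosing, compound overnight, 37 °C, 5% CO2; Compound: one 20 µM compound dose with 1% DMSO; Read-out: GFP/RFP fluorescence ratio.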
eIF4H FP inh – inhibitors of RNA binding by human eIF4H. Q15056. eIF4H fluorescence polarization binding assay. inhibition, % at 35 µM. 290,000 tested, 0.94% active;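 further: calls also rest on retests at 20 µM and on dose response follow-up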
PABP polyA inh – PABP-poly(A) binding inhibition; AID 2014; calls only at 35 µM; P11940; 290,000 tested, 1% active; PABP-poly(A) RNA binding, fluorescence polarization;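 further: calls also rest on retests at 20 µM and on dose response follow-up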
Target sequence (P11940 whole entry, looked up): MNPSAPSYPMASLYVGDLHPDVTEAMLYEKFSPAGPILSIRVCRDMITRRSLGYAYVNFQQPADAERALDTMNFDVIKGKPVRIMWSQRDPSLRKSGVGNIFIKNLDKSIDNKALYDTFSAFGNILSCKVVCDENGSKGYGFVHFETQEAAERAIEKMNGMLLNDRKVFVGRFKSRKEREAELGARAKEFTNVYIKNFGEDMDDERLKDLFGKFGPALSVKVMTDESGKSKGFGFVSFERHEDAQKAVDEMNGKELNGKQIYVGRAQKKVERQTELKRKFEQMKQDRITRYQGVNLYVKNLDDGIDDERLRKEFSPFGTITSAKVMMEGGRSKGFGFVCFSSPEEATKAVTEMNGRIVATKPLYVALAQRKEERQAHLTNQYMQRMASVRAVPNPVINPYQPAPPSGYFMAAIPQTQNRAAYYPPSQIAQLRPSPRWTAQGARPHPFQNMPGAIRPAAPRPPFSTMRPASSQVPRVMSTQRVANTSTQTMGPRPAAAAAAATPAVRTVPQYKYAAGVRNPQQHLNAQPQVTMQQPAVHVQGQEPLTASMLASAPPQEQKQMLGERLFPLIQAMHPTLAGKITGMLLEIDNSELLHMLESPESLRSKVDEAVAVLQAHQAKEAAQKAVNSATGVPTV
SKN-1 inh – inhibitors of C. elegans SKN-1; C. elegans VP596 Pgst-4::GFP/RFP ratio, acrylamide-induced, 24 h; inhibition, % at 21.8 µM; 360,000 tested, 0.49% active; AID 624304;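 active means interference check ratio from 0.5 to 1.5 plus GFP to RFP signal ratio inhibition reaching or exceeding a fixed threshold, cut at about 30% in these data, passing the limit was not always enough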
MLLE-PAM2 inh – blocks PAM2 peptide binding to the PABP1 MLLE domain; GST-MLLE / FITC-PAM2 fluorescence polarization; inhibition, % at 20 µM; 360,000 tested, 0.36% active; in the data active means inhibition above about 35%, passing the limit was not always enough
Of the large screens only hits and unclear results are named; the others gave an inactive call. In the library only some 1.8% were active in any assay of this set; here they are far more common. Unless noted, how the calls were made is not given here.

Cc1ccc(-c2nnc(-c3ccccc3Br)o2)cc1	none
O=C(/C=C/c1ccco1)NC(=S)NNC(=O)c1ccco1	PABP polyA inh active
CCN(CC)c1ccc(NC2=C(Cl)C(=O)c3ccccc3C2=O)cc1	MLLE-PAM2 inh 45
NS(=O)(=O)c1cccc(C(=O)NC2CCSc3ccccc32)c1 (stereo unspecified)	none
C[C@H](CO)N1C[C@H](C)[C@H](CN(C)S(=O)(=O)c2ccc(Cl)cc2)OCc2cnnn2CCCC1=O	none (no result: eIF4H FP inh, PABP polyA inh)
CC(C)Oc1ccc(CN=C(N)N=C(N)N)cc1Cl	eIF4H FP inh active, PABP polyA inh active
O=C(Cn1c(C(F)(F)F)nc2ccccc21)c1ccc(F)cc1	SKN-1 inh 35
COc1ccc(C(=O)CN2CCN(S(=O)(=O)c3cccc([N+](=O)[O-])c3)CC2)cc1OC	MLLE-PAM2 inh 39.2
CN(CCC#N)C(=O)COC(=O)c1c2c(nc3ccccc13)/C(=C/c1ccco1)CC2	eIF4H FP inh 95.3
COc1ccc(NC(=O)CNCc2cccs2)c(OC)c1	none (no result: eIF4H FP inh, PABP polyA inh)
Cc1cccc(-n2nnnc2SCC(=O)c2cc(C)n(Cc3ccco3)c2C)c1	eIF4H FP inh 58.1
O=C(/C=C/c1ccco1)Nc1cccc(C(=O)Nc2ccccc2C(=O)O)c1	eIF4H FP inh 88.6, PABP polyA inh active
COc1ccc(-n2c(CN3CCC(C(N)=O)CC3)nc3ccc([N+](=O)[O-])cc3c2=O)c(OC)c1	eIF4H FP inh active
CCc1nc2ccc(C(=O)Nc3ccc(OC)c(OC)c3)cn2c1N(C)Cc1cccs1	none (no result: eIF4H FP inh, PABP polyA inh)
O=C(CCCN1C(=O)/C(=C/c2ccco2)SC1=S)Nc1cccc(C(=O)O)c1	eIF4H FP inh 94.1, PABP polyA inh active
C[C@@H]1CN([C@@H](C)CO)C(=O)CCCn2nncc2CO[C@@H]1CN(C)C(=O)Cc1ccccc1	none (no result: eIF4H FP inh, PABP polyA inh)
c1ccc2[nH]cnc2c1	none (no result: eIF4H FP inh, PABP polyA inh)
O=[N+]([O-])c1ccc(S(=O)(=O)N2CCN(Cc3ccco3)CC2)cc1	none
O=C(O)c1ccccc1C(=O)NCC(O)COCC1CC=CCC1 (stereo unspecified)	none
Brc1ccsc1-c1csc(-c2ccncc2)n1	SKN-1 inh 39.8
O=C(CSc1nnc(CN2CCOCC2)n1-c1ccccc1)N1CCc2ccccc21	none
Brc1ccc(-c2nnc(-c3ccccc3Br)o2)cc1	SKN-1 inh 65
COc1cccc(-c2cc(CNC(=O)[C@H]3O[C@@H](n4ccc(N)nc4=O)[C@H](O)[C@@H]3O)no2)c1	none (no result: eIF4H FP inh, PABP polyA inh)
COCc1cc(=O)n2[nH]c(-c3ccsc3-n3c(C)ccc3C)cc2n1	eIF4H FP inh 80, PABP polyA inh active
CNCc1ccccc1Sc1ccc(O)c(O)c1	MLLE-PAM2 inh 40.5
O=C(Nc1ccc(CN2CCOCC2)cc1)c1cc2ccccc2o1	SKN-1 inh 56
CCc1ccc(NC(=O)Nc2ccsc2C(=O)OC)cc1	none
c1csc(-c2noc(COc3ccc4c(c3)CCCC4)n2)c1	SKN-1 inh 38
Cc1ccccc1C(=O)N=c1c(C#N)cc2c(=O)n3cccc(C)c3nc2n1Cc1ccco1	none (no result: MT1-MMP act inh, SKN-1 inh, MLLE-PAM2 inh)
CCOC(=O)CN1C(=O)/C(=C2\SC(=S)N(NC(=O)c3cccnc3)C2=O)c2ccccc21	MLLE-PAM2 inh 43
Cc1cc2ccccc2n1CCNC(=O)c1ccc(S(=O)(=O)N2CCOCC2)cc1	SKN-1 inh 47.3
CCc1nc2ccccc2n1CC(=O)OCC(=O)N(CC(C)C)c1c(N)n(Cc2ccccc2)c(=O)[nH]c1=O	none (no result: eIF4H FP inh, PABP polyA inh)
COc1ccc(N2C(=O)[C@H]3CCC=C[C@H]3[C@@H]2c2ccccc2Br)cc1	none (no result: eIF4H FP inh, PABP polyA inh)
CC1(OC(=O)CCc2ccccc2)C(=O)C=C2C=C(c3ccc(C#N)cc3)N(C3CCCC3)C=C2C1=O (stereo unspecified)	PABP polyA inh active
Cn1c(SCC(=O)Nc2nncs2)nnc1C1CC1	eIF4H FP inh 89.5, PABP polyA inh active
Cc1ccc(/C=c2/sc3n(c2=O)CCCN=3)o1	none
Cc1cc(C(=O)NC2Cc3ccccc3C2)c(C)o1	eIF4H FP inh 95.8, PABP polyA inh active
Brc1ccc(C=Nc2ccc(Nc3ccccc3)cc2)s1	MT1-MMP act inh 48.9
O=c1cc(-c2ccccc2)ss1	none (no result: eIF4H FP inh, PABP polyA inh)
CC[C@]12c3[nH]c4cc(-c5ccco5)ccc4c3CCN1C(=O)[C@@H](CC(=O)NCCCn1ccnc1)C[C@@H]2C(=O)N1CCN(C(=O)c2ccco2)CC1	none (no result: eIF4H FP inh, PABP polyA inh)
C(=Nc1ccc(Nc2ccccc2)cc1)c1ccc2ccccc2c1	MT1-MMP act inh 43.5
O=C(Nc1ncc2c(n1)-c1ccccc1CC2)C1CC1	none
COc1ccc(N=C(C)C2=C(O)CSC2=O)cc1	none
Nc1ccc(-c2nc3ccc(N)cc3s2)cc1	none
CCC(=O)NC(=S)NNC(=O)c1ccccc1[N+](=O)[O-]	eIF4H FP inh inconclusive, PABP polyA inh active
CCC(=O)N1CCC1(C)C(=O)NCc1ccc(SC)cc1 (stereo unspecified)	none (no result: eIF4H FP inh, PABP polyA inh)
Cc1cc(OCC(=O)Nc2ccccc2N2CCOCC2)c(C(C)C)cc1Cl	none (no result: eIF4H FP inh, PABP polyA inh)
CCN1CCN(C2=C(Cl)C(=O)N(Cc3ccccc3)C2=O)CC1	none
O=C(NCc1ccc(/C=c2\sc3n(c2=O)CCN=3)o1)C(=O)Nc1ccccc1	eIF4H FP inh 82 (no result: MT1-MMP act inh, SKN-1 inh, MLLE-PAM2 inh)
COc1cc(CNC(C)(C)CO)cc(Br)c1OCc1ccc(Cl)cc1	SKN-1 inh 55
O=C(CCO)c1ccc(O)cc1	eIF4H FP inh 94, PABP polyA inh active
CC[n+]1c(C)n(-c2ccccc2)c2ccc(C(=O)OC)cc21	PABP polyA inh active
CCCc1n(CC(O)COCc2ccccc2)c2ccccc2[n+]1C (stereo unspecified)	none
CC1(C)Cc2nc3sc4c(SCC(=O)O)ncnc4c3cc2CO1	none
O=C(c1ccc(F)cc1)[C@@H]1[C@@H](C(=O)c2ccccc2)[C@@]2(C(=O)Nc3ccccc32)[C@H]2c3ccccc3C=CN12	eIF4H FP inh 51 (no result: MT1-MMP act inh, SKN-1 inh, MLLE-PAM2 inh)
COc1cc(/C=C2\SC(N)=NC2=O)cc(Cl)c1O	PABP polyA inh active
CCc1nc2ccc(C(=O)Nc3ccc(NC(C)=O)cc3)cn2c1N(C)CCCc1ccccc1	none (no result: eIF4H FP inh, PABP polyA inh)
CC(C)C(=O)Nc1cccc(COc2ccccc2CN(Cc2ccccc2)C(=O)OC(C)(C)C)c1	none (no result: eIF4H FP inh, PABP polyA inh)
CSc1c(C#N)c(N)c(C#N)c2c1COC(C)(C)C2	SKN-1 inh 40.7
CC1=NOC(=O)/C1=C\c1ccc(-c2ccc(Cl)cc2Cl)o1	eIF4H FP inh 55
COc1ccccc1NC(=O)N(C)C[C@H]1Oc2ncc(Br)cc2C(=O)N([C@H](C)CO)C[C@H]1C	none (no result: eIF4H FP inh, PABP polyA inh)
Cc1ccc(NC2=C(Cl)C(=O)c3ccccc3C2=O)cc1	none
CCOC(=O)C1(C)/C(=N/Nc2ccc(Cl)cc2)C(=O)C(=O)N1c1ccccc1 (stereo unspecified)	SKN-1 inh 38

Screens from PubChem BioAssay.
